Results as given in ChEMBL document CHEMBL1255169, “Synthesis, structure-affinity relationships, and radiolabeling of selective high-affinity 5-HT4 receptor ligands as prospective imaging probes for positron emission tomography” (J Med Chem, 2010).
Calls of active or inactive are those of the source. No cut-off for these calls is given here.

Legend:
[1] = target: T1, 5-hydroxytryptamine receptor 4 (Homo sapiens, UniProt Q13639); test: Displacement of [3H]GR113808 from human recombinant 5HT4 receptor expressed in HEK293 cells; assay type: cell-based
T1 sequence (Q13639 whole entry): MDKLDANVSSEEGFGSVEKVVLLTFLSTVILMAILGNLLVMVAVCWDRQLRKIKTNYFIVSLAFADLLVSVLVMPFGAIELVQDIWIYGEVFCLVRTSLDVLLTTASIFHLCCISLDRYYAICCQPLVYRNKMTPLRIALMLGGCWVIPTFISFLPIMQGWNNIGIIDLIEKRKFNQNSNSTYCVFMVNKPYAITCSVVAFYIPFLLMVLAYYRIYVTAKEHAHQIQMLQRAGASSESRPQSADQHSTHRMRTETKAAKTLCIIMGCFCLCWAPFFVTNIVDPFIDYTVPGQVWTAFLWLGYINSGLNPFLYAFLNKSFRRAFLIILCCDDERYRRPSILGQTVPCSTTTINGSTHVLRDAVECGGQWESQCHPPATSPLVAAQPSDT

[2] = target: T1, 5-hydroxytryptamine receptor 4; test: Agonist activity at 5HT4 receptor expressed in HEK293/L9 cells by cAMP assay; assay type: functional, cell-based
[3] = target: T1, 5-hydroxytryptamine receptor 4; test: Inverse agonist activity at 5HT4 receptor expressed in HEK293/L9 cells by cAMP assay; assay type: functional, cell-based
D(4) dopamine receptor = target: T2, D(4) dopamine receptor (Rattus norvegicus, UniProt P30729); test: Binding affinity to rat dopamine D4 receptor
T2 sequence (P30729 whole entry): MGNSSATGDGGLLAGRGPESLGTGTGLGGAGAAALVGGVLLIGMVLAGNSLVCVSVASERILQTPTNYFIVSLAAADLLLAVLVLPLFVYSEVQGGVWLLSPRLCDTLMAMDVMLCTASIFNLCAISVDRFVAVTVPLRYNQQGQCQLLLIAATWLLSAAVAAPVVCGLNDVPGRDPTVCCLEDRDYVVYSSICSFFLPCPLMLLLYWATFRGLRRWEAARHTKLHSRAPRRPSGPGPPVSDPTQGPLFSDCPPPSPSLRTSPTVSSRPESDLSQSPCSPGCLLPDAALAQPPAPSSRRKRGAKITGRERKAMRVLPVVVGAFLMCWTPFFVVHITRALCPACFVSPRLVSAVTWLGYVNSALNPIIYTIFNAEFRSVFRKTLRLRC

[4] = target: T3, Alpha-2C adrenergic receptor (Homo sapiens, UniProt P18825); test: Binding affinity to human adrenergic Alpha-2C receptor
T3 sequence (P18825 whole entry): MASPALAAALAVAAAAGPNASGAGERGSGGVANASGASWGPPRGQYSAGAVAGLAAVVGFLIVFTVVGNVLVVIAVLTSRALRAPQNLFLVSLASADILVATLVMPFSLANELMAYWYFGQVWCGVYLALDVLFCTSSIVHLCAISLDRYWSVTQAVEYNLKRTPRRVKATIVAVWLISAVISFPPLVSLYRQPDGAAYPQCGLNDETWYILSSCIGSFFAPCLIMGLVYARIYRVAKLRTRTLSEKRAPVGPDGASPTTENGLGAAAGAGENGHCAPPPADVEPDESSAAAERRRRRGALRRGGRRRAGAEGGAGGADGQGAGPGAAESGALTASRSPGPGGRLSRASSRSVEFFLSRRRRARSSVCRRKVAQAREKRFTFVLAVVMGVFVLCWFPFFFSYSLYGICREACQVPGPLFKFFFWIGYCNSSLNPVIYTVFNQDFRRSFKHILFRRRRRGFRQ

D(2) dopamine receptor = D(2) dopamine receptor (Rattus norvegicus, UniProt P61169); test: Binding affinity to rat dopamine D2 receptor
Chain of D(2) dopamine receptor (P61169 whole entry): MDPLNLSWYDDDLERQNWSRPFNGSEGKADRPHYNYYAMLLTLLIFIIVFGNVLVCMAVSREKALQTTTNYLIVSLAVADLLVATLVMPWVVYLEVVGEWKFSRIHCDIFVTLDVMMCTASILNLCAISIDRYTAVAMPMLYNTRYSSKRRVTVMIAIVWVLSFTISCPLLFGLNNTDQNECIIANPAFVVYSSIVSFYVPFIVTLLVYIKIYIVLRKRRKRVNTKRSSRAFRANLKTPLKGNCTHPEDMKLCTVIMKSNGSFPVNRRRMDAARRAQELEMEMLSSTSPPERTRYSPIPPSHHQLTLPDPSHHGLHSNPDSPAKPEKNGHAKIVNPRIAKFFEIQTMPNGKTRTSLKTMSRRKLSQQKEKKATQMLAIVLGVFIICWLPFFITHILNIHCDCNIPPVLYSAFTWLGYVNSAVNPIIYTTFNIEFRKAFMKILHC

[5] = target: Sigma non-opioid intracellular receptor 1 (Rattus norvegicus, UniProt Q9R0C9); test: Binding affinity to rat sigma 1 receptor
Chain of Sigma non-opioid intracellular receptor 1 (Q9R0C9 whole entry): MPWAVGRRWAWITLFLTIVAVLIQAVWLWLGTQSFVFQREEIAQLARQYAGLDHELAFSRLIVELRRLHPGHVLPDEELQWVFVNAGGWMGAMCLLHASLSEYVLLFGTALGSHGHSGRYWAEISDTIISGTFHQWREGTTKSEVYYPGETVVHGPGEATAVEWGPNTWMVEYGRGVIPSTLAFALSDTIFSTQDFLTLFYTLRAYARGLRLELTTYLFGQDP

[6] = target: 5-hydroxytryptamine receptor 2B (Homo sapiens, UniProt P41595); test: Binding affinity to human 5-HT2B receptor
Chain of 5-hydroxytryptamine receptor 2B (P41595 whole entry): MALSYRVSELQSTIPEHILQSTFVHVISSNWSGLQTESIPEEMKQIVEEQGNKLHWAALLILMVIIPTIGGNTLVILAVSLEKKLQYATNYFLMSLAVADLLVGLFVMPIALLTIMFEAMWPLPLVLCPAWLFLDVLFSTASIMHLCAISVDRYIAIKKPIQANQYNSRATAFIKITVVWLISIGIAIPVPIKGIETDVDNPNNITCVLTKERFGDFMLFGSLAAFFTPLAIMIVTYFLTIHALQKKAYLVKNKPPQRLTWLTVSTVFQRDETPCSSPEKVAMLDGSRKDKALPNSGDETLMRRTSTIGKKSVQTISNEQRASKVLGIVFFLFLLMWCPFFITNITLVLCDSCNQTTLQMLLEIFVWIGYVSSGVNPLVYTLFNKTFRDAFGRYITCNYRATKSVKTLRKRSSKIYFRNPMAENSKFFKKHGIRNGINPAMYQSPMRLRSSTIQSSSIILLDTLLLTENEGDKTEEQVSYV

[7] = target: T4, Alpha-1B adrenergic receptor (Homo sapiens, UniProt P35368); test: Binding affinity to human adrenergic Alpha-1B receptor
T4 sequence (P35368 whole entry): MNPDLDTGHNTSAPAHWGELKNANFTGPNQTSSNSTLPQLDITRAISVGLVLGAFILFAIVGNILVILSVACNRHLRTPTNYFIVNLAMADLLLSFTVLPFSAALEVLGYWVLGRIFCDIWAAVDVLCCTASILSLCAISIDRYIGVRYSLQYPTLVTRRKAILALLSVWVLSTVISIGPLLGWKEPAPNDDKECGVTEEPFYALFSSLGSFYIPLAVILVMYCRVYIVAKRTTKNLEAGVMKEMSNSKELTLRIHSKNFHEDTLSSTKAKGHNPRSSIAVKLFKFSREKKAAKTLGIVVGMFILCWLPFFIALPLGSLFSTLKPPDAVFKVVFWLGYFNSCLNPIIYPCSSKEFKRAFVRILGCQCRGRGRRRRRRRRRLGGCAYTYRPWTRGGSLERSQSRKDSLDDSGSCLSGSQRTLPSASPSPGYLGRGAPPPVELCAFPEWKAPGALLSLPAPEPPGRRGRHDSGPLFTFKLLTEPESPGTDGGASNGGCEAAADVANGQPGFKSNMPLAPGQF

[8] = target: 5-hydroxytryptamine receptor 1D (Homo sapiens, UniProt P28221); test: Binding affinity to human 5-HT1D receptor
Chain of 5-hydroxytryptamine receptor 1D (P28221 whole entry): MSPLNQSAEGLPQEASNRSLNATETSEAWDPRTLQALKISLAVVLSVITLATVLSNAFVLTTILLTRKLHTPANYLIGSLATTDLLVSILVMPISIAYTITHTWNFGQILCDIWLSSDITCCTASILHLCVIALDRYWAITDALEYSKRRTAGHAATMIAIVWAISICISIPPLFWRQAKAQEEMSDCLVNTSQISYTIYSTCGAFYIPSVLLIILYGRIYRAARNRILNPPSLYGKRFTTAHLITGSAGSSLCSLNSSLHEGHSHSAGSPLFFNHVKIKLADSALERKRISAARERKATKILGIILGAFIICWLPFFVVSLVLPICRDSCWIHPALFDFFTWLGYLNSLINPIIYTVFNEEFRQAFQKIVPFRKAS

[9] = target: T5, Alpha-1A adrenergic receptor (Homo sapiens, UniProt P35348); test: Binding affinity to human adrenergic alpha1A receptor
T5 sequence (P35348 whole entry): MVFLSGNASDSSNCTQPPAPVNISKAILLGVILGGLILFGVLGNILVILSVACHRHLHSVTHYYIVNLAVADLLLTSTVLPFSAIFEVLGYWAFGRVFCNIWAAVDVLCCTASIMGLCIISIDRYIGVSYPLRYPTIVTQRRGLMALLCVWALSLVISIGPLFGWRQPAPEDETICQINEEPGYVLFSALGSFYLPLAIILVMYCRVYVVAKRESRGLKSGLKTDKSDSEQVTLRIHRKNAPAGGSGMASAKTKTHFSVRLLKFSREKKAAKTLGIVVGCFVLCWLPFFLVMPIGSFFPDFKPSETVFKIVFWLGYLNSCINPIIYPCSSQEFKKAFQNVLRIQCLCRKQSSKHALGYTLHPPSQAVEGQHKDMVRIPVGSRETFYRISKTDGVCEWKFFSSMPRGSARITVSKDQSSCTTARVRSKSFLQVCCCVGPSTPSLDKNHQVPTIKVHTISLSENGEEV

[10] = target: 5-hydroxytryptamine receptor 4 (Cavia porcellus, UniProt O70528); test: Displacement of [3H]GR113808 from 5HT4 receptor in guinea pig striatal membranes; assay type: cell membranes, Striatum, Membrane
Chain of 5-hydroxytryptamine receptor 4 (Cavia porcellus, UniProt O70528) (O70528 whole entry): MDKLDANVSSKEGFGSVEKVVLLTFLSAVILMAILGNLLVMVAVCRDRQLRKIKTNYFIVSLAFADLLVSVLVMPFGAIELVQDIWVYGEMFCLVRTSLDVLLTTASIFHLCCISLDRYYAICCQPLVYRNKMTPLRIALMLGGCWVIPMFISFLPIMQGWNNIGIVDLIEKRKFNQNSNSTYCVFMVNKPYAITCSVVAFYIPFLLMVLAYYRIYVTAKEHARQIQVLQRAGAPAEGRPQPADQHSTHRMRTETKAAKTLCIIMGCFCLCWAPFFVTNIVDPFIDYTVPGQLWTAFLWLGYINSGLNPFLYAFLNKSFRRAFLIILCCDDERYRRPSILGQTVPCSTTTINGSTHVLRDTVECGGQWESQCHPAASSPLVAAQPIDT

[11] = target: T6, 5-hydroxytryptamine receptor 2C (Homo sapiens, UniProt P28335); test: Binding affinity to human 5-HT2C receptor
T6 sequence (P28335 whole entry): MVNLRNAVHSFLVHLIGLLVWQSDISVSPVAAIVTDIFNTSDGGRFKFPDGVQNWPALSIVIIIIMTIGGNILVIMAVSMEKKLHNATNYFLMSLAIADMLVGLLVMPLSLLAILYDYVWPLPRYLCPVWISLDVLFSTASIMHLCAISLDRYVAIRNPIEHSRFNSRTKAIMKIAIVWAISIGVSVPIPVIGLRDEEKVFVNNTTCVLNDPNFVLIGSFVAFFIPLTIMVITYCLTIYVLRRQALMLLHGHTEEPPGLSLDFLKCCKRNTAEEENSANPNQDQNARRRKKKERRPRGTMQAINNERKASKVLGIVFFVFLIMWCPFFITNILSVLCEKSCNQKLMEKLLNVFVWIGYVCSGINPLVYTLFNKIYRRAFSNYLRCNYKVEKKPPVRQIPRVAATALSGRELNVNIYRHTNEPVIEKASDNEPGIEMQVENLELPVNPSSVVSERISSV

Histamine H3 receptor = Histamine H3 receptor (Cavia porcellus, UniProt Q9JI35); test: Binding affinity to guinea pig histamine H3 receptor
Chain of Histamine H3 receptor (Q9JI35 whole entry): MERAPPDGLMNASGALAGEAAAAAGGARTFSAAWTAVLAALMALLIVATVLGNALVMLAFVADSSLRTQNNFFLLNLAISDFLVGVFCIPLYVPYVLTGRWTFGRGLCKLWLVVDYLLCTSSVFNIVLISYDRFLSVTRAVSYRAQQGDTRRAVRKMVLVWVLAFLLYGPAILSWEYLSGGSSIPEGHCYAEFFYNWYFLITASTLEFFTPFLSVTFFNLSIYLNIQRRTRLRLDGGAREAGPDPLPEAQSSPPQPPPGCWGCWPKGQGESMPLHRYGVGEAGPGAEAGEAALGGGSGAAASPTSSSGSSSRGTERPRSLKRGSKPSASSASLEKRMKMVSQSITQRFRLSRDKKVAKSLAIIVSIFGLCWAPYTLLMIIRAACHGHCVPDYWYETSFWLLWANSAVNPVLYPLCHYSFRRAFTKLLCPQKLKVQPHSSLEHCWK

D(3) dopamine receptor = D(3) dopamine receptor (Rattus norvegicus, UniProt P19020); test: Binding affinity to rat dopamine D3 receptor
Chain of D(3) dopamine receptor (P19020 whole entry): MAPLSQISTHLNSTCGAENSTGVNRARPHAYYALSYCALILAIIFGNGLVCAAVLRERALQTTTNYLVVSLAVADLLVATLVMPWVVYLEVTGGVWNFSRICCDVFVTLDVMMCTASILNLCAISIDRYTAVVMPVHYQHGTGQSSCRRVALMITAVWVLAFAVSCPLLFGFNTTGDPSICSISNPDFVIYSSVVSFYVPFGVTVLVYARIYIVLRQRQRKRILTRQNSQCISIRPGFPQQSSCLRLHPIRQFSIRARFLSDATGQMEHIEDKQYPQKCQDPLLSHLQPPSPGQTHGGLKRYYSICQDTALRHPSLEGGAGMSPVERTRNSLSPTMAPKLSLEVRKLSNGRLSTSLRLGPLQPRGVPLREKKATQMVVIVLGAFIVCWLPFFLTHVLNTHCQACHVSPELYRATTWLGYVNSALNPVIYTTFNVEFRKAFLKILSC

[12] = Binding affinity to rat sigma 2 receptor
[13] = target: T7, Alpha-2B adrenergic receptor (Homo sapiens, UniProt P18089); test: Binding affinity to human adrenergic alpha2B receptor
T7 sequence (P18089 whole entry): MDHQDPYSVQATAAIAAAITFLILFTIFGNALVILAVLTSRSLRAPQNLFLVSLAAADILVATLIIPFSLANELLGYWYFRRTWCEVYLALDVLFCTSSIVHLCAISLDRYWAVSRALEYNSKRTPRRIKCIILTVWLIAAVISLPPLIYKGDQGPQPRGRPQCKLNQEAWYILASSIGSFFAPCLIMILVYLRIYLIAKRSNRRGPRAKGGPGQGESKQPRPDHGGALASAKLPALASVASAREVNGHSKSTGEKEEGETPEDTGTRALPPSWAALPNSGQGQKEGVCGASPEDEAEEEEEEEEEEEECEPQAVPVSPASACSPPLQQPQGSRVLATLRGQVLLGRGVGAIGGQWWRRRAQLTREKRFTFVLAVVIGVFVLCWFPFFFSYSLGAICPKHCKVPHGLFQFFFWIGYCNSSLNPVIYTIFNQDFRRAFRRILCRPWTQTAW
How it was run: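 Radioligand binding run by the NIMH Psychoactive Drug Screening Program as part of a broad receptor and binding-site panel, which included α1A, α1B, α1D and α2A–C subtypes. Affinity is expressed as Ki.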

[14] = target: T1, 5-hydroxytryptamine receptor 4; test: Antagonist activity at 5HT4 receptor expressed in HEK293/L9 cells by cAMP assay; assay type: functional, cell-based

Ki [1]	EC50 [2]	Efficacy [3]	Ki [10]	SMILES	further results
8.66 µM				CCCCN1CCC(CNC(=O)c2ccc(N)c(OC)c2)CC1	
0.017 µM			0.000901 µM	CCCN1CCC(COC(=O)c2ccc(N)c(OC)c2)CC1	
0.012 µM				CCCCCN1CCC(COC(=O)c2ccc(N)c(OC)c2)CC1	
0.011 µM			0.000215 µM	CCCCN1CCC(COC(=O)c2ccc(N)c(OCCF)c2)CC1	
0.017 µM			0.000334 µM	CCCCN1CCC(COC(=O)c2ccc(N)c(OCF)c2)CC1	

The remaining lines, values behind:

SMILES	Ki [1]	EC50 [2]	Efficacy [3]	Ki [10]	further results
CCCCN1CCC(COC(=O)c2cc(C#N)c(NC)c3c2OCCO3)CC1	0.037 µM	0.0158 µM	Active		
CCCCN1CCC(COC(=O)c2cc(Br)c(NC)c3c2OCCO3)CC1	0.0045 µM	0.01 µM	Active		
CCCCN1CCC(COC(=O)c2cc(F)c(N)c3c2OCCO3)CC1	0.0021 µM	0.00589 µM	Active	0.000334 µM	Ki (D(4) dopamine receptor): 0.316 µM; Ki [4]: 0.593 µM; Ki (D(2) dopamine receptor): 0.615 µM; Ki [5]: 0.055 µM; Ki [6]: 0.168 µM; Ki [7]: 9.08 µM; Ki [8]: 2.86 µM; Ki [9]: 0.0876 µM; Ki [11]: 8.36 µM; Ki (Histamine H3 receptor): 5.04 µM; Ki (D(3) dopamine receptor): 1.01 µM; Ki [12]: 0.0129 µM; Ki [13]: 0.773 µM
CCCCN1CCC(COC(=O)c2ccc(N)c3c2OCCO3)CC1	0.0014 µM				Efficacy [14]: Active
CCCCN1CCC(COC(=O)c2cc(I)c(N)c3c2OCCO3)CC1				0.0002 µM	
CCCCN1CCC(COC(=O)c2cc(I)c(NC)c3c2OCCO3)CC1	0.0074 µM	0.02 µM	Active		
CCCCN1CCC(COC(=O)c2cc([N+](=O)[O-])c(N)c3c2OCCO3)CC1	0.0078 µM				
CCCCN1CCC(COC(=O)c2ccc(NC)c3c2OCCO3)CC1	0.0091 µM	0.00891 µM	Active		
CCCCN1CCC(COC(=O)c2cc(C)c(N)c3c2OCCO3)CC1	0.0063 µM				Efficacy [14]: Active
CCCCN1CCC(COC(=O)c2cc(C#N)c(N)c3c2OCCO3)CC1	0.033 µM			0.00045 µM	
